From ChEMBL document CHEMBL1140756, “Synthesis and antiviral activity of new dimeric inhibitors against HIV-1” (Bioorg Med Chem, 2008) come the findings set out here.

In test [1] the test system is Human immunodeficiency virus 1. The test is described as follows: Antiviral activity against HIV1 Y181C mutant. Format: functional, organism-based. The essentials: (§1)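 Acute infection of MT-4 cells (1×10^4 per well) with NNRTI-resistant HIV-1 stocks (K103N+Y181C A17, Y181C N119, efavirenz-selected K103R+V179D+P225H) titrated in C8166 cells by syncytia scoring. Compounds were serially diluted from 100 mM DMSO stocks. Virus input gave full cytopathogenicity at day 4, 37 °C. Read-out was protection of viability by MTT, or p24 immunoassay.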

In test [2] the test system is Human immunodeficiency virus 1. The test is described as follows: Antiviral activity against HIV1 HTLV-3B. Format: functional, organism-based. The conditions noted are these: Human immunodeficiency virus 1, HTLV-3B. The essentials: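 MT-4 cells (1×10^4 per well) in RPMI 1640 with 10% FCS, exposed to serial compound dilutions (DMSO stocks at 100 mM diluted in medium), then infected with HIV-1 IIIB at an input giving complete cytopathogenicity by day 4. Incubated at 37 °C; viability read by MTT. EC50 = dose giving 50% protection; mean of at least two experiments.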

In test [3] the test system is Human immunodeficiency virus 1. In words: Antiviral activity against efavirenz-resistant HIV1. Format: functional, organism-based. The essentials:
as §1

A short description of test [4]: Selectivity index, ratio of CC50 for human MT4 cells to EC50 for wild type HIV1. It counts as functional. The method, boiled down: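 CC50 from mock-infected MT-4 cells, read by MTT in parallel with the antiviral test, divided by EC50 for 50% protection from HIV-1 IIIB cytopathogenicity (MTT, day 4 input, 37 °C). Both values are means of at least two separate experiments.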

Test [5] concerns Human immunodeficiency virus 1. The test is described as follows: Antiviral activity against HIV1 K103N/Y181C mutant. It counts as functional, organism-based. The method, boiled down: as §1
Another test concerns MT4 (Homo sapiens). The test is described as follows: Cytotoxicity against mock-infected human MT4 cells by MTT assay. (In general: Formazan colour is commonly taken as a measure of viable cells.)

What is called EC50 is the concentration at which the effect is half-maximal. Read a low EC50 as greater potency. By CC50 is commonly meant the concentration at which the toxic effect on the cells reaches its halfway point. Read a high CC50 as lower toxicity to the cells. As for `CCc1c(Cc2cc(C)cc(C)c2)n(COCC#Cc2ccc(I)cc2)c(=O)[nH]c1=O`, the EC50 in test [1] was 10 µM; in test [2] it was 0.2 µM; in test [3] it was over 44 µM; in test [5], over 44 µM. Moreover, the “Ratio CC50/EC50” value in test [4] was 220. In addition, in the test on MT4 (Homo sapiens), the CC50 is 44 µM.

Regarding `CCc1c(Cc2cc(C)cc(C)c2)n(COCC#Cc2ccc(COCn3c(Cc4cc(C)cc(C)c4)c(CC)c(=O)[nH]c3=O)cc2)c(=O)[nH]c1=O`, the EC50 in test [1] is 4 µM; in test [2] it was 0.3 µM; in test [3], over 16 µM; in test [5], over 16 µM. In test [4], the “Ratio CC50/EC50” value is recorded as 53. Besides, the CC50 in the test on MT4 (Homo sapiens) worked out at 16 µM.

Turning to `O=C1Nc2ccc(Cl)cc2[C@@](C#CC2CC2)(C(F)(F)F)O1` [EFAVIRENZ], the EC50 was found to be 0.008 µM in test [1] and 0.3 µM in test [5]. The compound also registered a CC50 in the test with MT4 (Homo sapiens) of 30 µM.

Regarding `C#CCOCn1c(Cc2cc(C)cc(C)c2)c(CC)c(=O)[nH]c1=O`, the concentration for a half-maximal effect (EC50) in test [1] worked out at 0.2 µM; in test [2], 0.003 µM; in test [3], 16 µM; in test [5], 1.2 µM. The Ratio CC50/EC50 in test [4] was over 33300. For the same compound, the CC50 with MT4 (Homo sapiens) is over 100 µM.

Consider `CC[C@@]12CC[C@H]3C4CCC(=O)C=C4CC[C@@H]3[C@H]1CC[C@]2(O)C#CC#C[C@@]1(O)CC[C@@H]2[C@H]3CCC4=CC(=O)CCC4[C@@H]3CC[C@]21CC` (some centres undefined), for which the EC50 in test [1], in test [2], in test [3] and in test [5] was over 28 µM throughout. Also, the “Ratio CC50/EC50” value in test [4] is reported as 1. Moreover, the CC50 in the test on MT4 (Homo sapiens) came out at 28 µM.

For `CCc1c(Cc2cc(C)cc(C)c2)n(COCc2ccc(C#C[C@@]3(O)CC[C@@H]4[C@H]5CCC6=CC(=O)CC[C@H]6[C@@H]5CC[C@]43CC)cc2)c(=O)[nH]c1=O`, the EC50 in test [1] was 2.8 µM; in test [2] it was 0.4 µM; in test [3] it was over 100 µM; in test [5] it was over 100 µM. For the same compound, the “Ratio CC50/EC50” value in test [4] is recorded as over 250. Further, in the test on MT4 (Homo sapiens), the CC50 is over 100 µM.

On to `CCc1c(Cc2cc(C)cc(C)c2)n(COCC#CC#CCOCn2c(Cc3cc(C)cc(C)c3)c(CC)c(=O)[nH]c2=O)c(=O)[nH]c1=O`, for which the EC50 was over 9 µM in test [1], 0.5 µM in test [2], over 9 µM in test [3] and over 9 µM in test [5]. Moreover, the “Ratio CC50/EC50” value in test [4] stood at 18. Also, the CC50 in the test on MT4 (Homo sapiens) was 9 µM.

For `CCOCn1c(Cc2ccccc2)c(C(C)C)c(=O)[nH]c1=O` [EMIVIRINE], the EC50 is 20 µM in test [1], 0.03 µM in test [2], 100 µM in test [3] and over 100 µM in test [5]. Also, the “Ratio CC50/EC50” value in test [4] was over 3333. Further, in the test with MT4 (Homo sapiens), the CC50 was over 100 µM.

`CCc1c(Cc2cc(C)cc(C)c2)n(COCc2cn([C@H]3C[C@H](n4cc(C)c(=O)[nH]c4=O)O[C@@H]3CO)nn2)c(=O)[nH]c1=O`: the results for the EC50 in test [1], in test [3] and in test [5] were 8 µM, 26 µM and 27 µM, respectively. Besides, in test [4], the “Ratio CC50/EC50” value is recorded as over 1250. This compound also gave a CC50 with MT4 (Homo sapiens) of over 100 µM.

In the case of `CCc1c(Cc2cc(C)cc(C)c2)n(COCc2ccc(I)cc2)c(=O)[nH]c1=O`, the EC50 in test [1] is 0.1 µM; in test [2], 0.007 µM; in test [3], 0.8 µM; in test [5], 0.9 µM. Further, the “Ratio CC50/EC50” value in test [4] is reported as 2714. Moreover, it took 19 µM to reach half-maximal cytotoxicity with MT4 (Homo sapiens) (CC50).

For the compound `CCc1c(Cc2ccccc2C)n(COCC#CC#CCOCn2c(Cc3ccccc3C)c(CC)c(=O)[nH]c2=O)c(=O)[nH]c1=O`, the EC50 in test [1], in test [2], in test [3] and in test [5] was over 8 µM in each case. Also, in test [4], the “Ratio CC50/EC50” value is 1. The same compound yielded a CC50 in the test with MT4 (Homo sapiens) of 8 µM.

Consider `CCc1c(Cc2cc(C)cc(C)c2)n(COCC#Cc2ccc(C#CCOCn3c(Cc4cc(C)cc(C)c4)c(CC)c(=O)[nH]c3=O)cc2)c(=O)[nH]c1=O`, for which the EC50 in test [1] was over 85 µM; in test [2] it was 2.8 µM; in test [3], over 85 µM; in test [5] it was over 85 µM. Moreover, the “Ratio CC50/EC50” value in test [4] was found to be 30. For the same compound, it took 85 µM to reach half-maximal cytotoxicity with MT4 (Homo sapiens) (CC50).

Turning to `C#CCOCn1c(Cc2ccccc2C)c(CC)c(=O)[nH]c1=O`, the EC50 is over 33 µM in test [1], 0.4 µM in test [2], over 33 µM in test [3] and over 33 µM in test [5]. Besides, in test [4], the “Ratio CC50/EC50” value is reported as 82. The same compound showed a CC50 in the test on MT4 (Homo sapiens) of 33 µM.
